From ChEMBL document CHEMBL2321658 (ACS Med Chem Lett, 2013)
pIC50: −log10 of the molar value. Active and inactive are the calls of the source. No cut-off for these calls is given here.

Legend:
SKBr3 (Homo sapiens) = assay: Antiproliferative activity against human SKBr3 cells
MCF7 [1] = assay: Antiproliferative activity against human MCF7 cells; assay type: functional, cell-based
Procedure, shortened: (§1)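 Cell growth inhibition with values in µM, reported as mean ± standard deviation from at least two separate experiments, each run in triplicate.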

SK-BR-3 = assay: Antiproliferative activity against human SKBR3 cells; assay type: functional, cell-based
Procedure, shortened: as §1

Heat shock protein HSP90 [2] = molecular target: T1, Heat shock protein HSP90 (Homo sapiens, UniProt P07900+P08238); assay: Inhibition of Hsp90 (unknown origin); assay type: protein assay
Heat shock protein HSP90 [3] = molecular target: T1, Heat shock protein HSP90; assay: Inhibition of Hsp90 in human MCF7 cells assessed as Akt degradation after 24 hrs by Western blot analysis; assay type: cell-based
Procedure, shortened: (§2)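 MCF-7 cells treated across a range of concentrations (in µM). Cell lysates were analysed by western blot for the Hsp90-dependent client proteins Her2, Raf and Akt. Geldanamycin (500 nM) served as positive control and DMSO as negative control.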

Heat shock protein HSP90 [4] = molecular target: T1, Heat shock protein HSP90; assay: Inhibition of Hsp90 in human MCF7 cells assessed as Her2 degradation after 24 hrs by Western blot analysis; assay type: cell-based
Procedure, shortened: as §2

MCF7 [5] = assay: Effect on Hsp90 level in human MCF7 cells after 24 hrs by Western blot analysis; assay type: functional, cell-based
Heat shock protein HSP90 [6] = molecular target: T1, Heat shock protein HSP90; assay: Inhibition of Hsp90 in human MCF7 cells assessed as Raf degradation after 24 hrs by Western blot analysis; assay type: cell-based
Procedure, shortened: as §2

| IC50 (SKBr3 (Homo sapiens)) [µM] | pIC50 (MCF7 [1]) | pIC50 (SK-BR-3) | SMILES | further results |
| --- | --- | --- | --- | --- |
| 0.31 |  |  | Cc1ccc(NC(=O)Nc2cc3ccc(OC4CCN(C)CC4)c(C)c3oc2=O)cc1C |  |
|  | 5.66 | 5.61 | C=CCc1cc(C(=O)Nc2cc3ccc(OC4CCN(C)CC4)c(C)c3oc2=O)ccc1O |  |
|  | 5.84 | 6.08 | Cc1c(OC2CCN(C)CC2)ccc2cc(NC(=O)c3ccc(O)cc3)c(=O)oc12 |  |
|  | 5.79 | 5.78 | CC(=O)Oc1ccc(C(=O)Nc2cc3ccc(OC4CCN(C)CC4)c(C)c3oc2=O)cc1 |  |
| 0.27 |  |  | Cc1ccc(NC(=O)Nc2cc3ccc(OC4CCN(C)CC4)c(C)c3oc2=O)cc1 |  |
| 13.9 |  |  | COc1cccc(-c2cc(C(=O)Nc3cc4ccc(O[C@@H]5OC(C)(C)[C@H](OC)[C@@H](O)[C@H]5O)c(OC)c4oc3=O)ccc2OC)c1 |  |
|  | 5.84 | 5.85 | CCCCOc1ccc(C(=O)Nc2cc3ccc(OC4CCN(C)CC4)c(C)c3oc2=O)cc1CC=C(C)C |  |
| 7.5 |  |  | COc1cccc(-c2cc(C(=O)Nc3cc4ccc(O[C@@H]5OC(C)(C)[C@H](OC)[C@@H](O)[C@H]5O)c(C)c4oc3=O)ccc2OC)c1 |  |
|  | 5.83 | 5.64 | Cc1c(OC2CCN(C)CC2)ccc2cc(NC(=O)c3ccc(O)c(Cl)c3)c(=O)oc12 |  |
|  | 6.09 | 6.07 | COc1cccc(-c2cc(C(=O)Nc3cc4ccc(OC5CCN(C)CC5)c(C)c4oc3=O)ccc2O)c1 |  |
|  | 5.30 | 5.46 | Cc1c(OC2CCN(C)CC2)ccc2cc(NC(=O)c3ccc4c(c3)CCC(C)(C)O4)c(=O)oc12 |  |
|  | 6.42 | 6.51 | COc1ccc(C(=O)Nc2cc3ccc(OC4CCN(C)CC4)c(C)c3oc2=O)cc1-c1cccc(O)c1 | IC50 (Heat shock protein HSP90 [2]): 0.31 µM |
|  | 6.33 | 6.68 | CC(C)=CCc1cc(C(=O)Nc2cc3ccc(OC4CCN(C)CC4)c(C)c3oc2=O)ccc1OC1CCN(C)CC1 |  |
|  | 5.80 | 5.85 | COc1ccc(C(=O)Nc2cc3ccc(OC4CCN(C)CC4)c(C)c3oc2=O)cc1CC=C(C)C |  |
|  | 5.68 | 5.77 | CC(C)=CCc1cccc(C(=O)Nc2cc3ccc(OC4CCN(C)CC4)c(C)c3oc2=O)c1 |  |
|  | 6.14 | 6.48 | CC(C)=CCc1cc(C(=O)Nc2cc3ccc(OC4CCN(C)CC4)c(C)c3oc2=O)ccc1OCCN(C)C |  |
|  | 5.90 | 6.22 | Cc1c(OC2CCN(C)CC2)ccc2cc(NC(=O)c3ccc(O)c(CCC(C)C)c3)c(=O)oc12 |  |
|  | 5.70 | 5.65 | C=CCc1cc(C(=O)Nc2cc3ccc(OC4CCN(C)CC4)c(C)c3oc2=O)ccc1OC(C)=O |  |
| 0.17 |  |  | Cc1c(OC2CCN(C)CC2)ccc2cc(NC(=O)Nc3ccc(Cl)cc3)c(=O)oc12 |  |
| 0.21 |  |  | Cc1c(OCCC2CCCCN2)ccc2cc(NC(=O)Nc3ccc(Cl)cc3)c(=O)oc12 (centres undefined) |  |
|  | 5.79 | 5.46 | CC(=O)Oc1ccc(C(=O)Nc2cc3ccc(OC4CCN(C)CC4)c(C)c3oc2=O)cc1Cl |  |
| 2.9 |  |  | COc1ccc(C(=O)Nc2cc3ccc(O[C@@H]4OC(C)(C)[C@H](OC)[C@@H](O)[C@H]4O)c(C)c3oc2=O)cc1-c1cccc(O)c1 |  |
|  | 5.95 | 5.85 | C#CCOc1ccc(C(=O)Nc2cc3ccc(OC4CCN(C)CC4)c(C)c3oc2=O)cc1CC=C(C)C |  |
|  | 6.34 | 6.60 | CC(C)=CCc1cc(C(=O)Nc2cc3ccc(OC4CCN(C)CC4)c(C)c3oc2=O)ccc1OCCCN(C)C | inhibition (Heat shock protein HSP90 [3]): Dose-dependent effect; inhibition (Heat shock protein HSP90 [4]): Dose-dependent effect; Activity (MCF7 [5]): inactive; inhibition (Heat shock protein HSP90 [6]): Dose-dependent effect |
|  | 6.44 | 6.54 | COc1ccc(C(=O)Nc2cc3ccc(OC4CCN(C)CC4)c(C)c3oc2=O)cc1-c1cccc(OC(C)=O)c1 |  |
| 10.9 |  |  | CO[C@@H]1[C@@H](O)[C@@H](O)[C@H](Oc2ccc3cc(NC(=O)c4ccc(O)c(CC=C(C)C)c4)c(=O)oc3c2C)OC1(C)C |  |
|  | 4.93 | 4.94 | Cc1c(OC2CCN(C)CC2)ccc2cc(NC(=O)c3ccccc3)c(=O)oc12 |  |
| 1.34 |  |  | COc1cccc(-c2cc(C(=O)Nc3cc4ccc(OC5CCN(C)CC5)c(C)c4oc3=O)ccc2OC)c1 |  |
|  | 6.04 | 6.04 | COc1cccc(-c2cc(C(=O)Nc3cc4ccc(OC5CCN(C)CC5)c(C)c4oc3=O)ccc2OC(C)=O)c1 |  |
